One series relates to SARS-CoV-2. Briefly: Antiviral activity against SARS-CoV-2 BetaCoV/France/IDF0372/2020 infected human A549-ACE2 cells assessed as inhibition of viral replication by qRT-PCR analysis. The format is functional, organism-based. The conditions noted are these: Severe acute respiratory syndrome coronavirus 2, BetaCoV/France/IDF0372/2020, A549-ACE2. Background: In qPCR the cycle at which signal appears reflects the starting amount.

A short description of series [1]: Cytotoxicity against human A549-ACE2 cells. Type of series: toxicity, cell-based. The procedure, abridged:
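A549-ACE2 cells (2,000/well) were exposed to compounds for 72 h. Viability was read as CellTiter-Glo luminescence. Controls were 0.5% DMSO and 10 µM camptothecin. Values come from triplicate dose-response curves.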

Series [2] is described as follows: (§1) Inhibition of SARS-CoV-2 N-terminus His tagged nsp10/nsp16 complex expressed in Escherichia coli using [3H]SAM as substrate by scintillation proximity assay. Further details: species or system Severe acute respiratory syndrome coronavirus 2. The procedure, abridged: (§2)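 Compounds were serially titrated from 8 µM to 2 mM DMSO stocks, giving 5% DMSO final. They were preincubated 2 h at 23 °C with 125 nM nsp10–nsp16 (8:1) in 50 mM Tris-HCl pH 7.5, 1.5 mM MgCl2, 1 mM TCEP and 0.01% Triton X-100. Then 0.8 µM RNA and 2 µM SAM (30% 3H-SAM) were added for 30 min at 23 °C. Radioactivity was read. Tests were in triplicate, with curves constrained to 0–100.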

The target in series [3] is Replicase polyprotein 1ab (Severe acute respiratory syndrome coronavirus 2, UniProt P0DTD1). Briefly: (§3) Inhibition of SARS-CoV-2 nsp14 guanine-N7-methyltransferase activity. The procedure, abridged: (§4)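 Compounds were serially titrated from 8 µM to 2 mM DMSO stocks, giving 5% DMSO final. They were preincubated 2 h at 23 °C with 1.5 nM nsp14 in 20 mM Tris-HCl pH 7.5, 0.25 mM MgCl2, 1 mM TCEP and 0.01% Triton X-100. Then 50 nM RNA and 0.25 µM 3H-SAM were added for 20 min. Radioactivity was read. Tests were in triplicate, with SAH as positive control and curves constrained to 0–100.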

Series [4] has as its system Severe acute respiratory syndrome coronavirus 2. The series is described as §1. The procedure, abridged:
as §2

Series [5] concerns the target Replicase polyprotein 1ab (Severe acute respiratory syndrome coronavirus 2) (UniProt P0DTD1). The series is described as §3. The procedure, abridged:
as §4

The values that follow come from ChEMBL document CHEMBL5252642, “Design and synthesis of naturally-inspired SARS-CoV-2 inhibitors” (RSC Med Chem, 2023).

pEC50, pIC50: −log10 of the molar value. Active and inactive are the calls of the source. The rule behind the calls is not given here.

The pEC50 is the negative decadic logarithm of the EC50, by convention in mol/L. As usually defined, the CC50 is the concentration at which the toxic effect on the cells reaches its halfway point. Broadly, the pIC50 is the negative decadic logarithm of the IC50, by convention in mol/L. A higher pIC50 goes with a low IC50.

For `Cc1ccc(S(=O)(=O)N2C[C@@]34CN(Cc5ccccc5)C[C@@H](O3)[C@H]3C(=O)CC[C@]2(C(C)C)[C@H]34)cc1`, in the series on SARS-CoV-2, the pEC50 is 5.08. The molecule further registered a CC50 in series [1] of 5.8 µM.

Consider `Cc1ccc(S(=O)(=O)N2C[C@@]34CN(Cc5nc6ccccc6s5)C[C@@H](O3)[C@@H]3[C@H]4[C@@]2(C(C)C)CC[C@@H]3O)cc1`, for which the negative-log EC50 (pEC50) in the series with SARS-CoV-2 was 5.18. Also, the CC50 in series [1] turned out to be 12 µM.

For the molecule `Nc1ncnc2c1ncn2[C@@H]1O[C@H](CSCC[C@H](N)C(=O)O)[C@@H](O)[C@H]1O` [S-ADENOSYLHOMOCYSTEINE], the pIC50 was 5.41 in series [2] and 6.66 in series [3].

For the molecule `Cc1ccc(S(=O)(=O)N2C[C@@]34CNC[C@@H](O3)[C@H]3C(=O)CC[C@]2(C(C)C)[C@H]34)cc1`, the negative-log EC50 (pEC50) in the series on SARS-CoV-2 was under 4.30. The same molecule came in with a cytotoxic concentration (CC50) in series [1] of over 50 µM.

As to `COc1cc(CN2C[C@H]3O[C@]4(C2)CN(S(=O)(=O)c2ccc(C)cc2)[C@]2(C(C)C)CC[C@H](O)[C@H]3[C@H]42)cc(OC)c1`, the pEC50 in the series on SARS-CoV-2 is 5.25. Half-maximal cytotoxicity in series [1] (CC50) was put at 13 µM.

With `COc1ccc(CCN2C[C@H]3O[C@]4(C2)CN(S(=O)(=O)c2ccc(C)cc2)[C@]2(C(C)C)C=C[C@H](Oc5ncccn5)[C@H]3[C@H]42)cc1`, the pEC50 with SARS-CoV-2 was under 4.30.

On to `Cc1ccc(S(=O)(=O)N2C[C@@]34CN(C)C[C@@H](O3)[C@H]3[C@@H](Oc5ncccn5)CC[C@]2(C(C)C)[C@H]34)cc1`, for which, in the series with SARS-CoV-2, the pEC50 is 4.70. This molecule also had a half-maximal cytotoxic concentration (CC50) in series [1] of 17 µM.

With `Cc1ccc(S(=O)(=O)N2C[C@@]34CN(C(=O)C5CC5)C[C@@H](O3)[C@H]3[C@@H](Oc5ncccn5)CC[C@]2(C(C)C)[C@H]34)cc1`, in the series with SARS-CoV-2, the negative logarithm of the EC50 (pEC50) was under 4.40. In series [1], this molecule returned a CC50 of over 50 µM.

Take `Cc1ccc(S(=O)(=O)N2C[C@@]34CN(Cc5ccccc5)C[C@@H](O3)[C@@H]3[C@H]4[C@@]2(C(C)C)C=C[C@@H]3O)cc1`: in the series with SARS-CoV-2, the pEC50 is 4.77. Further, in series [1], the 50% cytotoxic concentration (CC50) was over 50 µM.

For `Cc1ccc(S(=O)(=O)N2C[C@@]34CN(C(=O)c5ccc(N)cn5)C[C@@H](O3)[C@@H]3[C@H]4[C@@]2(C(C)C)CC[C@@H]3O)cc1`, the pEC50 in the series on SARS-CoV-2 was 4.43. Moreover, the CC50 in series [1] was over 50 µM.

Take `Cc1ccc(S(=O)(=O)N2C[C@@]34CN(C(=O)c5cccs5)C[C@@H](O3)[C@H]3[C@@H](Oc5cc(C)nc(N)n5)CC[C@]2(C(C)C)[C@H]34)cc1`: in the series on SARS-CoV-2, the negative-log EC50 (pEC50) is under 4.30. The CC50 in series [1] was over 50 µM.

For the molecule `Cc1ccc(S(=O)(=O)N2C[C@@]34CN(C(=O)c5ccc(F)cc5N)C[C@@H](O3)[C@@H]3[C@H]4[C@@]2(C(C)C)CC[C@@H]3O)cc1`, in the series on SARS-CoV-2, the pEC50 was 4.85. The molecule also gave a CC50 in series [1] of 20 µM.

`COc1cc(CN2C[C@H]3O[C@]4(C2)CN(S(=O)(=O)c2ccc(C)cc2)[C@]2(C(C)C)CC[C@H](OCCCN(C)C)[C@H]3[C@H]42)cc(OC)c1`: the negative logarithm of the EC50 (pEC50) in the series with SARS-CoV-2 is 5.85. The molecule also had a 50% cytotoxic concentration (CC50) in series [1] of 7.7 µM. Moreover, the inhibition entry in series [4] was “inactive”. In series [3], this molecule gave a pIC50 of under 4.00.

Take `Cc1ccc(S(=O)(=O)N2C[C@@]34CN(Cc5ccccc5)C[C@@H](O3)[C@H]3C(=O)C=C[C@]2(C(C)C)[C@H]34)cc1`: in the series on SARS-CoV-2, the pEC50 was 4.80. The same molecule showed a half-maximal cytotoxic concentration (CC50) in series [1] of 14 µM.

In the case of `Cc1ccc(S(=O)(=O)N2C[C@@]34CN(CCc5c[nH]c6ccccc56)C[C@@H](O3)[C@@H]3[C@H]4[C@@]2(C(C)C)CC[C@@H]3O)cc1`, in the series on SARS-CoV-2, the negative-log EC50 (pEC50) is 5.08. Besides, the half-maximal cytotoxic concentration (CC50) in series [1] is 13 µM.

Regarding `COCn1ccc(N2C[C@H]3O[C@]4(C2)CN(S(=O)(=O)c2ccc(C)cc2)[C@]2(C(C)C)CC[C@H](O)[C@H]3[C@H]42)nc1=O`, the pEC50 in the series on SARS-CoV-2 was under 4.77. Also, the half-maximal cytotoxic concentration (CC50) in series [1] was over 50 µM.

On to `Cc1ccc(S(=O)(=O)N2C[C@@]34CN(C)C[C@@H](O3)[C@H]3C(=O)CC[C@]2(C(C)C)[C@H]34)cc1`, for which, in the series with SARS-CoV-2, the pEC50 was under 4.30. The molecule further yielded a half-maximal cytotoxic concentration (CC50) in series [1] of over 50 µM.

Regarding `COc1ccc(CCN2C[C@H]3O[C@]4(C2)CN(S(=O)(=O)c2ccc(C)cc2)[C@]2(C(C)C)C=C[C@H](O)[C@H]3[C@H]42)cc1`, the negative-log EC50 (pEC50) with SARS-CoV-2 is 5.43. Also, the midpoint of cytotoxicity in series [1], the CC50, lay at 12 µM. Moreover, the inhibition result in series [4] and in series [5] was “inactive” throughout.

With `Cc1ccc(S(=O)(=O)N2C[C@@]34CN(Cc5nc6ccccc6s5)C[C@@H](O3)[C@H]3C(=O)CC[C@]2(C(C)C)[C@H]34)cc1`, in the series with SARS-CoV-2, the pEC50 is 5.28. The molecule further showed a CC50 in series [1] of 37 µM.

`CNC(=O)N1C[C@H]2O[C@]3(C1)CN(S(=O)(=O)c1ccc(C)cc1)[C@]1(C(C)C)CC[C@H](O)[C@H]2[C@H]31`: the pEC50 with SARS-CoV-2 was under 4.30. The molecule further showed a 50% cytotoxic concentration (CC50) in series [1] of over 50 µM.

In the case of `COc1ccc(CCN2C[C@H]3O[C@]4(C2)CN(S(=O)(=O)c2ccc(C)cc2)[C@]2(C(C)C)C=CC(=O)[C@H]3[C@H]42)cc1`, in the series with SARS-CoV-2, the pEC50 was 4.89. In series [1], the CC50 came out at 6.6 µM.

For `Cc1ccc(S(=O)(=O)N2C[C@@]34CN(Cc5ccccc5)C[C@@H](O3)[C@H]3[C@@H](Oc5ncccn5)CC[C@]2(C(C)C)[C@H]34)cc1`, the pEC50 in the series on SARS-CoV-2 was 5.21. In series [1], the CC50 came out at 6.3 µM.

Turning to `Cc1ccc(S(=O)(=O)N2C[C@@]34CN(C(=O)c5cccs5)C[C@@H](O3)[C@@H]3[C@H]4[C@@]2(C(C)C)CC[C@@H]3O)cc1`, the pEC50 in the series on SARS-CoV-2 is 4.80. The same molecule showed a CC50 in series [1] of over 50 µM.
